Laboratory results as given in ChEMBL document CHEMBL3046803, “Synthesis and insecticidal activities of novel anthranilic diamides containing acylthiourea and acylurea” (2012).

Columns and labels:
Assay type in all cases: functional
[1] = test system: Culex pipiens pallens; assay: Insecticidal activity against Culex pipiens pallens (mosquito) fourth-instar larvae assessed as larvicidal activity at 1 mg/L measured 3 days post dose
Summary of the method: (§1)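 Mosquito larvicidal test: compounds were dissolved in acetone and diluted with distilled water to the test concentrations.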

[2] = test system: Culex pipiens pallens; assay: Insecticidal activity against Culex pipiens pallens (mosquito) fourth-instar larvae assessed as larvicidal activity at 2 mg/L measured 3 days post dose; summary of the method: as §1
[3] = test system: Mythimna separata; assay: Insecticidal activity against Mythimna separata (Oriental armyworm) fourth-instar larvae infected Zea mays leaves assessed as larvicidal activity at 200 mg/L measured 2 days post dose
Summary of the method: (§2)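 Foliar application test: individual corn (Tangyu 10) leaves were placed on moistened filter paper in Petri dishes.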

[4] = test system: Mythimna separata; assay: Insecticidal activity against Mythimna separata (Oriental armyworm) fourth-instar larvae infected Zea mays leaves assessed as larvicidal activity at 50 mg/L measured 2 days post dose; summary of the method: as §2
[5] = test system: Mythimna separata; assay: Insecticidal activity against Mythimna separata (Oriental armyworm) fourth-instar larvae infected Zea mays leaves assessed as larvicidal activity at 100 mg/L measured 2 days post dose; summary of the method: as §2
[6] = test system: Culex pipiens pallens; assay: Insecticidal activity against Culex pipiens pallens (mosquito) fourth-instar larvae assessed as larvicidal activity at 0.5 mg/L measured 3 days post dose; summary of the method: as §1
[7] = test system: Plutella xylostella; assay: Insecticidal activity against Plutella xylostella (diamondback moth) s-instar larvae infected in fresh cabbage leaves assessed as larvicidal activity at 1 mg/L measured 2 days post dose
Summary of the method: (§3)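 Leaf-dip (spray) test: a 200 mg/L stock in DMF was diluted with distilled water. Cabbage leaf disks (6 × 2 cm) were sprayed for 3 s, dried, and placed individually in glass tubes. Each disk received 30 second-instar larvae. Mortality was scored at 2 days; triplicate.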

[8] = test system: Plutella xylostella; assay: Insecticidal activity against Plutella xylostella (diamondback moth) s-instar larvae infected in fresh cabbage leaves assessed as larvicidal activity at 20 mg/L measured 2 days post dose; summary of the method: as §3
[9] = test system: Mythimna separata; assay: Insecticidal activity against Mythimna separata (Oriental armyworm) fourth-instar larvae infected Zea mays leaves assessed as larvicidal activity at 10 mg/L measured 2 days post dose; summary of the method: as §2
[10] = test system: Mythimna separata; assay: Insecticidal activity against Mythimna separata (Oriental armyworm) fourth-instar larvae infected Zea mays leaves assessed as larvicidal activity at 5 mg/L measured 2 days post dose; summary of the method: as §2
[11] = test system: Mythimna separata; assay: Insecticidal activity against Mythimna separata (Oriental armyworm) fourth-instar larvae infected Zea mays leaves assessed as larvicidal activity at 20 mg/L measured 2 days post dose; summary of the method: as §2
[12] = test system: Plutella xylostella; assay: Insecticidal activity against Plutella xylostella (diamondback moth) s-instar larvae infected in fresh cabbage leaves assessed as larvicidal activity at 0.01 mg/L measured 2 days post dose; summary of the method: as §3
[13] = test system: Plutella xylostella; assay: Insecticidal activity against Plutella xylostella (diamondback moth) s-instar larvae infected in fresh cabbage leaves assessed as larvicidal activity at 0.1 mg/L measured 2 days post dose; summary of the method: as §3
[14] = test system: Plutella xylostella; assay: Insecticidal activity against Plutella xylostella (diamondback moth) s-instar larvae infected in fresh cabbage leaves assessed as larvicidal activity at 0.001 mg/L measured 2 days post dose; summary of the method: as §3

Cc1cc(Br)cc(C(=O)NC(C)C)c1NC(=S)NC(=O)c1cc(Cl)nn1-c1ncccc1Cl was tested. Which Activity [1] did it give?
Its Activity is 60%.

And the Activity [2]?
Its Activity is 90%.

And the Activity [3]?
Its Activity is 100%.

What about the Activity [4] of the same compound?
The Activity was 40%.

And the Activity [5]?
Its Activity is 80%.

What about the Activity [6] of the same compound?
The Activity was 20%.

With CCCCNC(=O)c1cc(Cl)cc(C)c1NC(=O)NC(=O)c1cc(C(F)(F)F)nn1-c1ncccc1Cl as the compound, how does the Activity [3] read?
Its Activity is 40%.

What does the source list for Cc1cc(Cl)cc(C(=O)NC2CCCCC2)c1NC(=S)NC(=O)c1cc(C(F)(F)F)nn1-c1ncccc1Cl?
Activity [3]: 40%; Activity [7]: 0%; Activity [8]: 30%

For Cc1cc(Cl)cc(C(=O)NC2CC2)c1NC(=O)NC(=O)c1cc(C(F)(F)F)nn1-c1ncccc1Cl, which Activity [3] is on record?
Its Activity is 20%.

For Cc1cc(Cl)cc(C(=O)NC2CCCCC2)c1NC(=S)NC(=O)c1cc(Br)nn1-c1ncccc1Cl, which Activity [2] is on record?
Its Activity is 40%.

And the Activity [3]?
The Activity was 0%.

With Cc1cc(Br)cc(C(=O)NC2CC2)c1NC(=O)NC(=O)c1cc(C(F)(F)F)nn1-c1ncccc1Cl as the compound, how does the Activity [3] read?
The Activity was 100%.

What about the Activity [5] of the same compound?
The Activity was 0%.

For CNC(=O)c1cc(Cl)cc(C)c1NC(=O)NC(=O)c1cc(C(F)(F)F)nn1-c1ncccc1Cl, which Activity [3] is on record?
The Activity was 100%.

And the Activity [5]?
Its Activity is 20%.

How did the Activity [9] turn out when Cc1cc(Br)cc(C(=O)NC(C)C)c1NC(=S)NC(=O)c1cc(Br)nn1-c1ncccc1Cl was run?
The Activity was 100%.

What about the Activity [1] of the same compound?
The Activity was 70%.

What about the Activity [2] of the same compound?
Its Activity is 90%.

And the Activity [3]?
The Activity was 100%.

And the Activity [10]?
Its Activity is 0%.

And the Activity [4]?
The Activity was 100%.

What about the Activity [11] of the same compound?
The Activity was 100%.

What about the Activity [5] of the same compound?
Its Activity is 100%.

And the Activity [6]?
The Activity was 30%.

How did the Activity [2] turn out when Cc1cccc(C(=O)NCCC(C)C)c1NC(=S)NC(=O)c1cc(Cl)nn1-c1ncccc1Cl was run?
Its Activity is 10%.

And the Activity [3]?
Its Activity is 60%.

How did the Activity [3] turn out when O=C(NC(=O)c1cc(C(F)(F)F)nn1-c1ncccc1Cl)Nc1ccc(Cl)cc1C(=O)NC1CC1 was run?
The Activity was 30%.

For Cc1cccc(C(=O)NC2CC2)c1NC(=O)NC(=O)c1cc(C(F)(F)F)nn1-c1ncccc1Cl, which Activity [3] is on record?
Its Activity is 100%.

What about the Activity [5] of the same compound?
Its Activity is 80%.

CCCNC(=O)c1cccc(C)c1NC(=O)NC(=O)c1cc(C(F)(F)F)nn1-c1ncccc1Cl was tested. Which Activity [3] did it give?
The Activity was 60%.

How did the Activity [9] turn out when CNC(=O)c1cc(Cl)cc(C)c1NC(=S)NC(=O)c1cc(Br)nn1-c1ncccc1Cl was run?
The Activity was 100%.

What about the Activity [1] of the same compound?
Its Activity is 20%.

What about the Activity [2] of the same compound?
The Activity was 60%.

What about the Activity [3] of the same compound?
The Activity was 100%.

And the Activity [10]?
Its Activity is 50%.

What about the Activity [4] of the same compound?
The Activity was 100%.

And the Activity [11]?
Its Activity is 100%.

And the Activity [5]?
The Activity was 100%.

Which Activity [3] does the source give for CCCNC(=O)c1cc(Cl)ccc1NC(=O)NC(=O)c1cc(C(F)(F)F)nn1-c1ncccc1Cl here?
Its Activity is 0%.

For Cc1cc(Cl)cc(C(=O)NC(C)(C)C)c1NC(=O)NC(=O)c1cc(C(F)(F)F)nn1-c1ncccc1Cl, which Activity [3] is on record?
The Activity was 60%.

How did the Activity [3] turn out when Cc1cc(Cl)cc(C(=O)NC2CCCCC2)c1NC(=O)NC(=O)c1cc(C(F)(F)F)nn1-c1ncccc1Cl was run?
The Activity was 0%.

CNC(=O)c1cc(Cl)cc(C)c1NC(=S)NC(=O)c1cc(Cl)nn1-c1ncccc1Cl was tested. Which Activity [9] did it give?
Its Activity is 40%.

What about the Activity [1] of the same compound?
Its Activity is 30%.

What about the Activity [2] of the same compound?
Its Activity is 70%.

What about the Activity [3] of the same compound?
Its Activity is 100%.

And the Activity [4]?
Its Activity is 100%.

And the Activity [11]?
Its Activity is 100%.

What about the Activity [5] of the same compound?
Its Activity is 100%.

For Cc1cc(Cl)cc(C(=O)NC(C)C)c1NC(=O)NC(=O)c1cc(C(F)(F)F)nn1-c1ncccc1Cl, which Activity [3] is on record?
Its Activity is 70%.

What does the source list for Cc1cccc(C(=O)NCCC(C)C)c1NC(=S)NC(=O)c1cc(Br)nn1-c1ncccc1Cl?
Activity [2]: 20%; Activity [3]: 100%; Activity [5]: 30%

For Cc1cccc(C(=O)NC(C)C)c1NC(=S)NC(=O)c1cc(Cl)nn1-c1ncccc1Cl, which Activity [9] is on record?
The Activity was 100%.

What about the Activity [2] of the same compound?
Its Activity is 20%.

And the Activity [3]?
The Activity was 100%.

What about the Activity [10] of the same compound?
Its Activity is 0%.

And the Activity [4]?
The Activity was 100%.

And the Activity [11]?
Its Activity is 100%.

And the Activity [5]?
The Activity was 100%.

What does the source list for CCNC(=O)c1cc(Cl)cc(C)c1NC(=S)NC(=O)c1cc(C(F)(F)F)nn1-c1ncccc1Cl?
Activity [12]: 86%; Activity [9]: 100%; Activity [3]: 100%; Activity [7]: 100%; Activity [10]: 0%; Activity [13]: 100%; Activity [4]: 100%; Activity [11]: 100%; Activity [5]: 100%; Activity [8]: 100%; Activity [14]: 29%
